19 molecules from ChEMBL document CHEMBL3244302, “Potential long-acting anticonvulsants. 1; Synthesis and activity of succinimides containing an alkylating group at the 2 position” (J Med Chem, 1977) can be followed below.

The test system of series [1] is Mus musculus. Briefly: Anticonvulsant activity in mouse assessed as protection against metrazole-induced seizures at 30 mg/kg, ip after 30 mins by subcutaneous pentylenetetrazole seizure threshold test. Format: functional, organism-based. The arrangement: dose 30 mg/kg. The essentials:
(§1)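 Screen in mice given 30, 100 or 300 mg/kg ip in 0.9% NaCl or 30% PEG 400 (0.01 ml/g), four animals per dose. Subcutaneous metrazole challenge was given to one mouse per dose at 30 min and to another at 4 h. Activity was scored as the lowest active dose.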

The subject of series [2] is Mus musculus. The series is described as follows: Anticonvulsant activity in ip dosed mouse assessed as protection against metrazole-induced seizures after 0.5 hrs by subcutaneous pentylenetetrazole seizure threshold test. Type of series: functional. The gist of the method: (§2)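 Against subcutaneous metrazole in ip-dosed mice (0.9% NaCl or 30% PEG 400 vehicle), ED50 was taken at 30 min or at the time of peak effect (0.5 h or 2 h, as the line states). ED50 and confidence limits were derived by Litchfield–Wilcoxon.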

Series [3] concerns Mus musculus. Briefly: Anticonvulsant activity in mouse assessed as protection against maximal electroshock-induced hindlimb tonic extensor component of seizure at 300 mg/kg, ip after 30 mins by MES test. Format: functional, organism-based. The arrangement: dose 300 mg/kg. The gist of the method:
(§3)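 Mice were dosed ip at 30, 100 or 300 mg/kg in 0.9% NaCl or 30% PEG 400 (0.01 ml/g), with four animals per dose. One mouse per dose got MES at 30 min and another at 4 h. Stimulus: 60-Hz AC, 50 mA, 0.2 s, corneal electrodes. Protection was abolition of hindlimb tonic extension; the lowest active dose was scored.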
On the technique in general: The maximal electroshock test induces tonic seizures with an electrical stimulus.

Series [4] relates to Mus musculus. Briefly: Anticonvulsant activity in mouse assessed as protection against metrazole-induced seizures at 30 mg/kg, ip after 4 hrs by subcutaneous pentylenetetrazole seizure threshold test. Type of series: functional, organism-based. Also noted: dose 30 mg/kg. The gist of the method: as §1
In series [5] the test system is Mus musculus. The series is described as follows: Anticonvulsant activity in mouse assessed as protection against maximal electroshock-induced hindlimb tonic extensor component of seizure at 300 mg/kg, ip after 4 hrs by MES test. Format: functional, organism-based. The arrangement: dose 300 mg/kg. The essentials:
as §3

Series [6] deals with Mus musculus. The series is described as follows: Neurotoxicity in ip dosed mouse assessed as CNS depression. The note with it: in vivo. Type of series: toxicity, organism-based, Central nervous system.
In series [7] the test system is Mus musculus. The series is described as follows: Anticonvulsant activity against metrazole-induced seizures in ip dosed mouse assessed as duration of action by subcutaneous pentylenetetrazole seizure threshold test. Type of series: functional. The gist of the method:
as §1

Series [8] in a line: Neurotoxicity in ip dosed mouse by rotarod test. Type of series: toxicity, organism-based. The note with it: in vivo. On the technique in general: The rotarod test checks motor coordination on a turning rod.
Series [9] deals with Mus musculus. Briefly: Anticonvulsant activity in mouse assessed as protection against metrazole-induced seizures at 300 mg/kg, ip after 4 hrs by subcutaneous pentylenetetrazole seizure threshold test. Format: functional, organism-based. The arrangement: dose 300 mg/kg. The essentials:
as §1

Series [10] concerns Mus musculus. The series is described as follows: Anticonvulsant activity in mouse assessed as protection against metrazole-induced seizures at 300 mg/kg, ip after 30 mins by subcutaneous pentylenetetrazole seizure threshold test. Format: functional, organism-based. Also noted: dose 300 mg/kg. The essentials:
as §1

The test system of series [11] is Mus musculus. Briefly: Anticonvulsant activity in mouse assessed as protection against metrazole-induced seizures at 100 mg/kg, ip after 4 hrs by subcutaneous pentylenetetrazole seizure threshold test. Type of series: functional, organism-based. The arrangement: dose 100 mg/kg. The gist of the method:
as §1

In series [12] the test system is Mus musculus. Briefly: Anticonvulsant activity in ip dosed mouse assessed as protection against maximal electroshock-induced hindlimb tonic extensor component of seizure by MES test. Format: functional. The essentials:
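Mice dosed ip at 30, 100 and 300 mg/kg, compound in 0.9% NaCl or 30% PEG 400 (0.01 ml/g); four animals per dose, one tested at 30 min and one at 4 h. Seizure induced by 60-Hz corneal current, 50 mA, 0.2 s; protection = abolition of hindlimb tonic extension. ED50 with confidence limits by Litchfield–Wilcoxon.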

In series [13] the test system is Mus musculus. The series is described as follows: Anticonvulsant activity in ip dosed mouse assessed as protection against metrazole-induced seizures by subcutaneous pentylenetetrazole seizure threshold test. Type of series: functional. The essentials: as §2
Series [14] relates to Mus musculus. Briefly: Anticonvulsant activity against maximal electroshock-induced hindlimb tonic extensor component of seizure in ip dosed mouse assessed as duration of action by MES test. Format: functional. The gist of the method: as §3
In series [15] the test system is Mus musculus. The series is described as follows: Anticonvulsant activity in ip dosed mouse assessed as protection against metrazole-induced seizures after 2 hrs by subcutaneous pentylenetetrazole seizure threshold test. Format: functional. The essentials:
as §2

Series [16] relates to Mus musculus. The series is described as follows: Anticonvulsant activity in ip dosed mouse assessed as protection against maximal electroshock-induced hindlimb tonic extensor component of seizure after 2 hrs by MES test. Format: functional. The gist of the method:
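MES ED50 in ip-dosed mice (0.9% NaCl or 30% PEG 400 vehicle) was read at the time of peak effect (2 h). Stimulus: 60-Hz AC, 50 mA, 0.2 s via corneal electrodes, with abolition of hindlimb tonic extension as the end point. ED50 and confidence limits were derived by Litchfield–Wilcoxon.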

Series [17] has as its system Mus musculus. Briefly: Anticonvulsant activity in mouse assessed as protection against maximal electroshock-induced hindlimb tonic extensor component of seizure at 100 mg/kg, ip after 30 mins by MES test. Also noted: dose 100 mg/kg. Format: functional, organism-based. The gist of the method: as §3
Series [18] deals with Mus musculus. The series is described as follows: Anticonvulsant activity in mouse assessed as protection against maximal electroshock-induced hindlimb tonic extensor component of seizure at 30 mg/kg, ip after 4 hrs by MES test. Also noted: dose 30 mg/kg. Type of series: functional, organism-based. The essentials:
as §3

Series [19] has as its system Mus musculus. Briefly: Anticonvulsant activity in mouse assessed as protection against maximal electroshock-induced hindlimb tonic extensor component of seizure at 100 mg/kg, ip after 4 hrs by MES test. Type of series: functional, organism-based. Also noted: dose 100 mg/kg. The gist of the method:
as §3

The source made the active and inactive calls.

What is called ED50 is the dose that gives a 50% effect, or the effect in half of the subjects. What is called TD50 is the dose at which the toxic effect under study appears in half of the subjects. Read a high TD50 as lower toxicity. Consider `CN1C(=O)CC(c2ccc(NC(=O)CBr)cc2)C1=O` (stereo not given), for which the outcome in series [1] and in series [4] was Active. Further, the ED50 in [2] is 35 mg/kg. The result in [3] and in [5] was inactive. Besides, in series [6], the Activity result is listed as “Toxic”. In addition, the Time in series [7] was 3.5 h. Besides, in series [8], the TD50 stood at 54 mg/kg.
As for `CN1C(=O)CC(CCCNC(=O)CCl)(c2ccccc2)C1=O` (stereo not given), the result in series [3], in [5], in series [9] and in series [10] was inactive.
For the molecule `CN1C(=O)CC(c2ccc(NC(=O)/C=C\C(=O)O)cc2)C1=O` (stereo not given), the result in series [3], in series [5], in [9] and in series [10] was inactive.
As for `CN1C(=O)CC(CCCNC(=O)/C=C\C(=O)O)(c2ccccc2)C1=O` (stereo not given), the result in series [3], in series [5], in [9] and in [10] was inactive.
Turning to `CN1C(=O)CC(CCCN2C(=O)C=CC2=O)(c2ccccc2)C1=O` (stereo not given), the result in series [3], in series [5] and in series [10] was inactive. Moreover, the Activity entry in series [6] is given as “Toxic”. Moreover, the outcome in series [11] was Active.
With `CN1C(=O)CC(C(=O)c2ccc(NC(=O)/C=C\C(=O)O)cc2)(c2ccccc2)C1=O` (stereo not given), the outcome in [3], in series [5], in series [9] and in series [10] was inactive.
Turning to `CN1C(=O)CC(C)(c2ccccc2)C1=O` (stereo not given) [METHSUXIMIDE], the result in [1], in series [3] and in series [5] was Active. The figures for the ED50 in series [12] and in series [13] were 76 mg/kg and 35 mg/kg, respectively. Further, the outcome in series [9] was inactive. The same molecule came in with a TD50 in series [8] of 188 mg/kg.
Regarding `CN1C(=O)CC(c2ccc(N3C(=O)C=CC3=O)cc2)C1=O` (stereo not given), the result in series [1] was Active. Further, the outcome in series [3], in [5] and in series [9] was inactive. In addition, in series [6], the Activity result is given as “Toxic”.
`CN1C(=O)CC(CCNC(=O)/C=C\C(=O)O)(c2ccccc2)C1=O` (stereo not given): the result in series [3], in series [5], in series [9] and in series [10] was inactive.
In the case of `CN1C(=O)CC(CCNC(=O)CCl)(c2ccccc2)C1=O` (stereo not given), the outcome in series [3], in series [5], in [9] and in series [10] was inactive.
Take `CN1C(=O)CC(C(=O)CCl)(c2ccccc2)C1=O` (stereo not given): the outcome in series [1], in series [3] and in series [5] was Active. In addition, the Time in series [14] amounted to 3.5 h. Further, the ED50 turned out to be 100 mg/kg in series [15] and 225 mg/kg in [16]. For the same molecule, in series [9], the outcome was inactive.
For the molecule `CN1C(=O)CC(c2ccccc2)C1=O` (stereo not given) [PHENSUXIMIDE], the outcome in series [1], in series [4], in series [5] and in series [17] was Active. The 50% effective dose (ED50) in [13] was 50 mg/kg. Moreover, in [8], the TD50 was found to be 232 mg/kg.
`CN1C(=O)CC(CCN2C(=O)C=CC2=O)(c2ccccc2)C1=O` (stereo not given): the result in series [1], in series [18] and in [4] was Active. Besides, the result in [3] was inactive. Also, the Activity entry in series [6] is on record as “Toxic”. Also, in series [7], the Time amounted to 3.5 h.
With `CN1C(=O)CC(C(=O)c2ccc(N3C(=O)C=CC3=O)cc2)(c2ccccc2)C1=O` (stereo not given), the result in series [3], in [5], in series [9] and in series [10] was inactive.
In the case of `CN1C(=O)CC(C(=O)CBr)(c2ccccc2)C1=O` (stereo not given), the outcome in [1] was Active. Besides, the outcome in series [3], in series [5] and in series [9] was inactive.
For `CN1C(=O)CC(c2ccc(NC(=O)CI)cc2)C1=O` (stereo not given), the outcome in series [1] and in [19] was Active. Moreover, the outcome in series [3] and in [9] was inactive. Further, in series [6], the Activity entry is listed as “Toxic”.
On to `CN1C(=O)CC(C(=O)c2ccc(NC(=O)CBr)cc2)(c2ccccc2)C1=O` (stereo not given), for which the result in series [3], in series [5], in series [9] and in series [10] was inactive.
Take `CCC1(C)CC(=O)NC1=O` (stereo not given) [ETHOSUXIMIDE]: the outcome in series [3], in [5] and in [9] was inactive. Also, the ED50 was above 1000 mg/kg in series [12] and 130 mg/kg in series [13]. Besides, the result in series [10] was Active.
`CN1C(=O)CC(c2ccc(NC(=O)CCl)cc2)C1=O` (stereo not given): the result in [3], in series [5], in series [9] and in series [10] was inactive.
